Measured values reported in article PMC3823100 (Journal of Cellular and Molecular Medicine, 2011).
Like-named read-outs stand apart in the source and are kept apart here.

What was measured:
Assay type in all cases: cell-based, human
MRC-5 fibroblasts = assay: MTT cytotoxicity assay, non-tumour cells; settings: read-out: IC50 (μM) ± S.D. MRC-5, 72 hrs treatment, MTT test
SW480 cells = assay: MTT cytotoxicity assay; settings: read-out: IC50 (μM) ± S.D. SW480; 72 hrs treatment, MTT test
Summary of the method: (§1)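 Cells grown with 10% foetal calf serum, penicillin/streptomycin and 2 mM L-glutamine (HCT-15 in RPMI, SW480 in DMEM). Exposed 72 hrs to increasing concentrations diluted from 1 mg/ml stocks in physiological solution, then MTT read-out. Mean absorbance per dose expressed as % of control versus concentration. IC50 from four-parameter logistic fit. Means ± S.D. of at least three measurements.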

HFF-1 fibroblasts = assay: MTT cytotoxicity assay, non-tumour cells; settings: read-out: IC50 (μM) ± S.D. HFF-1, 72 hrs treatment, MTT test
LoVo cells [1] = assay: MTT cytotoxicity assay; settings: read-out: IC50 (μM) ± S.D. LoVo, MTT test
HCT-15 cells = assay: MTT cytotoxicity assay; settings: read-out: IC50 (μM) ± S.D. HCT-15; 72 hrs treatment, MTT test
Summary of the method: as §1

DLD1 cells = assay: MTT cytotoxicity assay; settings: read-out: IC50 (μM) ± S.D. DLD1; 72 hrs treatment, MTT test
[2] = tested on: cytochrome c release in LoVo cells; assay: Cytochrome c release; settings: IC50 concentration, 12 hrs (CP also 6 and 24 hrs)
Summary of the method: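 LoVo cells (30 × 10⁶) were exposed to the test compound for 12 hrs. Cytochrome c release was then assessed by Western blotting. Values are means ± S.D. of at least three measurements.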

LoVo cells [3] = assay: Alkaline single-cell gel electrophoresis assay; settings: 12 hrs, IC50 concentration
[4] = tested on: caspase-3/-7, -6, -8, -9 in LoVo cells; assay: Caspase activation; settings: 12 or 24 hrs
Summary of the method: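 LoVo cells (10⁶) exposed 12 or 24 hrs, then lysed in 1% Triton X-100, sucrose, 5 mM EDTA, 10 mM Tris-HCl, 2 mM DTT (pH 7.6). Lysate protein incubated 60 min at 37°C with fluorogenic AMC substrates: Ac-DEVD (caspase-3/-7), Ac-VEID (-6), Ac-IETD (-8), Ac-LEHD (-9). AMC release read at ex 370/em 460 nm. Means of at least three independent experiments ± S.D.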

LoVo cells [5] = assay: Nuclear DNA fragmentation ELISA; settings: 12 hr treatment, IC50 concentration
LoVo–OxPt cells = assay: MTT cytotoxicity assay, oxaliplatin-resistant cells; settings: read-out: IC50 (μM) ± S.D. LoVo–OxPt; 48 hrs treatment, MTT test

SMILES	IC50 (MRC-5 fibroblasts)	IC50 (SW480 cells)	IC50 (HFF-1 fibroblasts)	IC50 (LoVo cells [1]; 72 hrs treatment)	IC50 (HCT-15 cells)	IC50 (DLD1 cells)	cytochrome c release [2]	comet appearance / electrophoretic migration of DNA fragments (LoVo cells [3])	caspase-3/-7, -6, -8, -9 activity (free AMC) [4]	increase in histone-DNA formation compared to controls (LoVo cells [5])	IC50 (LoVo cells [1]; 48 hrs treatment)	IC50 (LoVo–OxPt cells)
N.N.[Cl][Pt][Cl] [CisPt, Cisplatin]	19.7 ± 1.31 µM	25.2 ± 3.33 µM	23.4 ± 1.97 µM	9.02 ± 1.34 µM	16.6 ± 2.63 µM	8.01 ± 2.22 µM						
O=C1[O][Pt]2([NH][C@@H]3CCCC[C@H]3[NH]2)[O]C1=O [OxPt, oxaliplatin]	23.9 ± 1.35 µM	4.2 ± 0.75 µM	27.1 ± 1.29 µM	0.33 ± 0.17 µM	2.37 ± 0.58 µM	5.81 ± 1.93 µM	substantial cytohrome c release	significant increase in comet appearance	substantial activation of all caspases	roughly 30 fold	2.05 ± 0.43 µM	10.9 ± 1.34 µM
